ChEMBL document CHEMBL1649407, “Part I: Synthesis, cancer chemopreventive activity and molecular docking study of novel quinoxaline derivatives” (Eur J Med Chem, 2011)

Key:
[1] = Cytotoxicity against human Raji cells assessed as cell viability at 1000 molar ratio by trypan blue staining method
Mus musculus [2] = test: Inhibition of DMBA-initiated/TPA-promoted carcinogenesis in ICR mouse assessed as mouse bearing papillomas at 85 nmol administered 1 hr before TPA treatment measured after 18 weeks by two-stage carcinogenesis test; format: functional; set-up: scale not given: the % may be the effect or the level left
Method in brief: (§1)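 Female SPF ICR mice, 6 weeks old, 15 per group, backs shaved. Initiation: topical DMBA (390 nmol) in 0.1 mL acetone. Promotion began one week later: TPA (1.7 nmol) in 0.1 mL acetone, twice weekly. Test compound (85 nmol) in 0.1 mL acetone applied topically 1 h before each promotion. Papilloma-bearing mice and papillomas per mouse scored weekly for 20 weeks. Tumor type confirmed histologically. Student's t-test.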

Mus musculus [3] = test: Inhibition of DMBA-initiated/TPA-promoted carcinogenesis in ICR mouse assessed as mouse bearing papillomas at 85 nmol administered 1 hr before TPA treatment measured after 4 weeks by two-stage carcinogenesis test; format: functional; set-up: scale not given: the % may be the effect or the level left; method in brief: as §1
Mus musculus [4] = test: Inhibition of DMBA-initiated/TPA-promoted carcinogenesis in ICR mouse assessed as mouse bearing papillomas at 85 nmol administered 1 hr before TPA treatment measured after 17 weeks by two-stage carcinogenesis test; format: functional; set-up: scale not given: the % may be the effect or the level left; method in brief: as §1
Mus musculus [5] = test: Inhibition of DMBA-initiated/TPA-promoted carcinogenesis in ICR mouse assessed as mouse bearing papillomas at 85 nmol administered 1 hr before TPA treatment measured after 8 weeks by two-stage carcinogenesis test; format: functional; set-up: scale not given: the % may be the effect or the level left; method in brief: as §1
Mus musculus [6] = test: Toxicity in topically treated ICR mouse assessed as lesional damage; format: organism-based; conditions: in vivo, topical_or_ocular
Method in brief: (§2)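 Treated areas of shaved back skin were inspected during the DMBA/TPA two-stage study, where test compound (85 nmol in acetone) was applied topically before each twice-weekly TPA promotion. Scored for lesional damage and for inflammation (edema, erosion, ulcer).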

Mus musculus [7] = test: Toxicity in topically treated ICR mouse assessed as inflammation; format: organism-based; conditions: in vivo, topical_or_ocular; method in brief: as §2
Mus musculus [8] = test: Inhibition of DMBA-initiated/TPA-promoted carcinogenesis in ICR mouse assessed as mouse bearing papillomas at 85 nmol administered 1 hr before TPA treatment measured after 11 weeks by two-stage carcinogenesis test; format: functional; set-up: scale not given: the % may be the effect or the level left; method in brief: as §1
Mus musculus [9] = test: Inhibition of DMBA-initiated/TPA-promoted carcinogenesis in ICR mouse assessed as mouse bearing papillomas at 85 nmol administered 1 hr before TPA treatment measured after 2 weeks by two-stage carcinogenesis test; format: functional; set-up: scale not given: the % may be the effect or the level left; method in brief: as §1
Mus musculus [10] = test: Inhibition of DMBA-initiated/TPA-promoted carcinogenesis in ICR mouse assessed as mouse bearing papillomas at 85 nmol administered 1 hr before TPA treatment measured after 5 weeks by two-stage carcinogenesis test; format: functional; set-up: scale not given: the % may be the effect or the level left; method in brief: as §1
Mus musculus [11] = species on record: Mus musculus; test: Toxicity in ICR mouse assessed as change in body weight; format: organism-based; conditions: in vivo
Method in brief: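 Mice from the DMBA/TPA two-stage skin study received topical test compound in acetone before each TPA promotion. Body-weight gain was followed during the 20-week experiment. Food and water ad libitum, five mice per cage at 24 ± 2 °C.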

Mus musculus [12] = test: Inhibition of DMBA-initiated/TPA-promoted carcinogenesis in ICR mouse assessed as mouse bearing papillomas at 85 nmol administered 1 hr before TPA treatment measured after 6 weeks by two-stage carcinogenesis test; format: functional; set-up: scale not given: the % may be the effect or the level left; method in brief: as §1
Mus musculus [13] = test: Inhibition of DMBA-initiated/TPA-promoted carcinogenesis in ICR mouse assessed as mouse bearing papillomas at 85 nmol administered 1 hr before TPA treatment measured after 19 weeks by two-stage carcinogenesis test; format: functional; set-up: scale not given: the % may be the effect or the level left; method in brief: as §1
Mus musculus [14] = test: Inhibition of DMBA-initiated/TPA-promoted carcinogenesis in ICR mouse assessed as mouse bearing papillomas at 85 nmol administered 1 hr before TPA treatment measured after 12 weeks by two-stage carcinogenesis test; format: functional; set-up: scale not given: the % may be the effect or the level left; method in brief: as §1
Mus musculus [15] = test: Inhibition of DMBA-initiated/TPA-promoted carcinogenesis in ICR mouse assessed as mouse bearing papillomas at 85 nmol administered 1 hr before TPA treatment measured after 10 weeks by two-stage carcinogenesis test; format: functional; set-up: scale not given: the % may be the effect or the level left; method in brief: as §1
Mus musculus [16] = test: Inhibition of DMBA-initiated/TPA-promoted carcinogenesis in ICR mouse assessed as mouse bearing papillomas at 85 nmol administered 1 hr before TPA treatment measured after 15 weeks by two-stage carcinogenesis test; format: functional; set-up: scale not given: the % may be the effect or the level left; method in brief: as §1
Mus musculus [17] = test: Inhibition of DMBA-initiated/TPA-promoted carcinogenesis in ICR mouse assessed as mouse bearing papillomas at 85 nmol administered 1 hr before TPA treatment measured after 14 weeks by two-stage carcinogenesis test; format: functional; set-up: scale not given: the % may be the effect or the level left; method in brief: as §1
Mus musculus [18] = test: Inhibition of DMBA-initiated/TPA-promoted carcinogenesis in ICR mouse assessed as mouse bearing papillomas at 85 nmol administered 1 hr before TPA treatment measured after 7 weeks by two-stage carcinogenesis test; format: functional; set-up: scale not given: the % may be the effect or the level left; method in brief: as §1
Mus musculus [19] = test: Inhibition of DMBA-initiated/TPA-promoted carcinogenesis in ICR mouse assessed as mouse bearing papillomas at 85 nmol administered 1 hr before TPA treatment measured after 20 weeks by two-stage carcinogenesis test; format: functional; set-up: scale not given: the % may be the effect or the level left; method in brief: as §1
Mus musculus [20] = test: Inhibition of DMBA-initiated/TPA-promoted carcinogenesis in ICR mouse assessed as mouse bearing papillomas at 85 nmol administered 1 hr before TPA treatment measured after 16 weeks by two-stage carcinogenesis test; format: functional; set-up: scale not given: the % may be the effect or the level left; method in brief: as §1
Mus musculus [21] = test: Inhibition of DMBA-initiated/TPA-promoted carcinogenesis in ICR mouse assessed as mouse bearing papillomas at 85 nmol administered 1 hr before TPA treatment measured after 1 week by two-stage carcinogenesis test; format: functional; set-up: scale not given: the % may be the effect or the level left; method in brief: as §1
Mus musculus [22] = test: Inhibition of DMBA-initiated/TPA-promoted carcinogenesis in ICR mouse assessed as mouse bearing papillomas at 85 nmol administered 1 hr before TPA treatment measured after 9 weeks by two-stage carcinogenesis test; format: functional; set-up: scale not given: the % may be the effect or the level left; method in brief: as §1
Mus musculus [23] = test: Inhibition of DMBA-initiated/TPA-promoted carcinogenesis in ICR mouse assessed as mouse bearing papillomas at 85 nmol administered 1 hr before TPA treatment measured after 13 weeks by two-stage carcinogenesis test; format: functional; set-up: scale not given: the % may be the effect or the level left; method in brief: as §1
Mus musculus [24] = test: Inhibition of DMBA-initiated/TPA-promoted carcinogenesis in ICR mouse assessed as mouse bearing papillomas at 85 nmol administered 1 hr before TPA treatment measured after 3 weeks by two-stage carcinogenesis test; format: functional; set-up: scale not given: the % may be the effect or the level left; method in brief: as §1

c1ccc2nc3c(nc2c1)nc1ccccn13
viability at 1000 molar ratio ([1]; Raji cells): 60%

O=c1[nH]c2ccccc2nc1Cl
viability at 1000 molar ratio ([1]; Raji cells): 50%

COc1ccccc1/C=N/Nc1nc2ccccc2[nH]c1=O
viability at 1000 molar ratio ([1]; Raji cells): 60%

Nc1nc2ccccc2[nH]c1=O
viability at 1000 molar ratio ([1]; Raji cells): 60%

N#Cc1c(-c2ccc(F)cc2)nc(Sc2nc3ccccc3nc2Cl)[nH]c1=O
viability at 1000 molar ratio ([1]; Raji cells): 60%

O=c1[nH]c2ccccc2nc1N/N=C/c1ccccc1
viability at 1000 molar ratio ([1]; Raji cells): 60%

Clc1nc2ccccc2nc1SCc1nc2ccccc2[nH]1
viability at 1000 molar ratio ([1]; Raji cells): 60%

CCOC(=O)Cn1c(=O)c(N/N=C/c2ccccc2OC)nc2ccccc21
viability at 1000 molar ratio ([1]; Raji cells): 60%

Clc1nc2ccccc2nc1Cl
viability at 1000 molar ratio ([1]; raji): 50%

C=CCn1c(=O)c(N/N=C/c2ccccc2OC)nc2ccccc21
viability at 1000 molar ratio ([1]; Raji cells): 60%

C=CCn1c(=O)c(N/N=C/c2ccccc2)nc2ccccc21
viability at 1000 molar ratio ([1]; Raji cells): 60%

N#Cc1c(-c2ccccc2)nc(Sc2nc3ccccc3nc2Cl)[nH]c1=O
viability at 1000 molar ratio ([1]; Raji cells): 60%

NNc1nc2ccccc2[nH]c1=O
viability at 1000 molar ratio ([1]; Raji cells): 60%

C=CCN(/N=C/c1ccccc1OC)c1nc2ccccc2n(CC=C)c1=O
Activity (Mus musculus [2]): 80%
Activity (Mus musculus [3]): 0%
Activity (Mus musculus [4]): 73.3%
Activity (Mus musculus [5]): 13.3%
Activity (Mus musculus [6]): Non-toxic
Activity (Mus musculus [7]): Non-toxic
Activity (Mus musculus [8]): 26.6%
Activity (Mus musculus [9]): 0%
Activity (Mus musculus [10]): 0%
Activity (Mus musculus [11]): Non-toxic
Activity (Mus musculus [12]): 0%
Activity (Mus musculus [13]): 86.6%
Activity (Mus musculus [14]): 33.3%
viability at 1000 molar ratio ([1]; Raji cells): 60%
Activity (Mus musculus [15]): 20%
Activity (Mus musculus [16]): 60%
Activity (Mus musculus [17]): 60%
Activity (Mus musculus [18]): 0%
Activity (Mus musculus [19]): 86.6%
Activity (Mus musculus [20]): 66.6%
Activity (Mus musculus [21]): 0%
Activity (Mus musculus [22]): 13.3%
Activity (Mus musculus [23]): 46.6%
Activity (Mus musculus [24]): 0%

CCOC(=O)Cn1c(=O)c(N/N=C/c2ccccc2)nc2ccccc21
viability at 1000 molar ratio ([1]; Raji cells): 60%

Clc1nc2ccccc2nc1Sc1nc2ccccc2[nH]1
viability at 1000 molar ratio ([1]; Raji cells): 60%

c1ccc2nc3c(nc2c1)[nH]c1cccc[n+]13
viability at 1000 molar ratio ([1]; Raji cells): 60%

CCOC(=O)CN(/N=C/c1ccccc1OC)c1nc2ccccc2n(CC(=O)OCC)c1=O
viability at 1000 molar ratio ([1]; Raji cells): 60%

N#Cc1c(-c2ccc(O)cc2)nc(Sc2nc3ccccc3nc2Cl)[nH]c1=O
viability at 1000 molar ratio ([1]; Raji cells): 60%

Oc1nc2ccccc2nc1O
viability at 1000 molar ratio ([1]; Raji cells): 60%
